Assay results collected from several papers.
Protocols differ between the studies behind these lines.
HTR2A: 5-hydroxytryptamine receptor 2A (HTR2A, Homo sapiens, UniProt P28223)
HDAC2: Histone deacetylase 2 (HDAC2, Homo sapiens, UniProt Q92769)
ADORA2A: Adenosine receptor A2a (ADORA2A, Homo sapiens, UniProt P29274)

Cc1[nH]c2ccccc2c1SCCNC(=O)C1NCCC1C1CC1 (stereo not drawn) — IC50 (HTR2A; calcium signal, antagonist): 31.7 µM
O=C(NO)c1cncc(OS(=O)(=O)Oc2ccc(C(F)(F)F)cc2)c1 — Ki (HDAC2; enzyme activity, inhibitor, fluorescence): 1.31 µM
CC(C)=CCNc1ncnc2c1ncn2[C@@H]1O[C@H](CO)[C@@H](O)[C@H]1O — EC50 (ADORA2A; G protein activation, agonist): 6.4 µM
C=CCO[C@H]1O[C@H](CO)[C@@H](OP(=O)(O)O[C@H]2O[C@H](CO)[C@@H](O)[C@H](O)[C@@H]2O)[C@H](O)[C@@H]1O — Kd (CLEC4E (Homo sapiens, UniProt Q9ULY5); binding, BLI): 1.59 µM
N#C[C@@]12C[C@@H]1[C@@H](n1cnc3c(NCc4cccc(Cl)c4)nc(I)nc31)[C@H](O)[C@@H]2O — Ki (HTR2A; ligand displacement, radioligand): 4.9 µM
O=C(/C=C/c1cccc(OS(=O)(=O)Oc2ccc(C(F)(F)F)cc2)c1)NO — Ki (HDAC2; enzyme activity, inhibitor, fluorescence): 0.105 µM
CN(C)c1ncnc2c1ncn2[C@@H]1O[C@H](CO)[C@@H](O)[C@H]1O — EC50 (ADORA2A; G protein activation, agonist): 3.2 µM
COc1ccccc1CC1CCN(CC(=O)c2cc(C)[nH]c2C)C1 (stereo not drawn) — IC50 (HTR2A; calcium signal, antagonist): 13.2 µM
N#C[C@@]12C[C@@H]1[C@@H](n1cnc3c(N[C@@H](C4CCC4)C4CC4)nc(I)nc31)[C@H](O)[C@@H]2O — Ki (ADORA2A; ligand displacement, radioligand): > 10 µM
